We go through 1 molecule from publication PMC3923119 (Osteoporosis International, 2013).

Where two headings read alike, the source gives them in different places.

The conditions of series [1]: cited from earlier work.
The test system of series [2] is postmenopausal women with osteoporosis. Kind of series: Changes in bone turnover markers. The series is classed as in vivo, human. The procedure, abridged:
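Women aged 60–79 received 56.5 μg test compound s.c. weekly for 24 weeks. In weeks 0, 4, 12 and 24, dosing followed 0 h sampling at 0800, with serum/urine taken at 0, 2, 4, 6, 8, 12 and 24 h. Osteocalcin was measured by IRMA, P1NP by RIA, urinary NTX by ELISA, plus urinary DPD. Read-outs were mean (±SE) percent change from 0 h or week 0, paired t test.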

Series [3] concerns healthy postmenopausal women. The conditions noted are these: day 7 after single injection of 56.5 μg; cited from earlier work.
For series [4], the system named is postmenopausal women with osteoporosis. Description: Changes in calcium metabolism. The series is classed as in vivo, human. The procedure, abridged: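 Weekly s.c. 56.5 μg test compound for 24 weeks, in osteoporotic women aged 60–79 on calcium/vitamin D/magnesium supplements. Blood was drawn in weeks 0, 4, 12 and 24, with 0 h sampling at 0800 before dosing and further samples over 24 h. Corrected serum Ca and intact PTH (electrochemiluminescence immunoassay) are given as means±SE versus 0 h or week 0, paired t test.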

The conditions of series [5]: daily teriparatide, cited from earlier work.
In series [6] the test system is postmenopausal women with osteoporosis. Description: Adverse events. The series is classed as in vivo, human. Particulars: 56.5 μg once weekly for 24 weeks. The procedure, abridged:
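Japanese postmenopausal women with osteoporosis, aged 60–79, at four centres. Test compound (PTH peptide) 56.5 μg given s.c. weekly for 24 weeks, with daily calcium 610 mg, vitamin D 400 IU and magnesium 30 mg. Physicians recorded adverse events and classified them by MedDRA 12.0 system organ class.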

Where [7] appears, read: after 24 weeks, 56.5 μg once weekly.
The mark [8] stands for this setting: at 4 weeks, 56.5 μg once weekly, mean percent change, significant.

As to `CC[C@H](C)[C@H](NC(=O)[C@H](CCC(=O)O)NC(=O)[C@H](CO)NC(=O)[C@@H](NC(=O)[C@@H](N)CO)C(C)C)C(=O)N[C@@H](CCC(N)=O)C(=O)N[C@@H](CC(C)C)C(=O)N[C@@H](CCSC)C(=O)N[C@@H](Cc1cnc[nH]1)C(=O)N[C@@H](CC(N)=O)C(=O)N[C@@H](CC(C)C)C(=O)NCC(=O)N[C@@H](CCCCN)C(=O)N[C@@H](Cc1cnc[nH]1)C(=O)N[C@@H](CC(C)C)C(=O)N[C@@H](CC(N)=O)C(=O)N[C@@H](CO)C(=O)N[C@@H](CCSC)C(=O)N[C@@H](CCC(=O)O)C(=O)N[C@@H](CCCN=C(N)N)C(=O)N[C@H](C(=O)N[C@@H](CCC(=O)O)C(=O)N[C@@H](Cc1c[nH]c2ccccc12)C(=O)N[C@@H](CC(C)C)C(=O)N[C@@H](CCCN=C(N)N)C(=O)N[C@@H](CCCCN)C(=O)N[C@@H](CCCCN)C(=O)N[C@@H](CC(C)C)C(=O)N[C@@H](CCC(N)=O)C(=O)N[C@@H](CC(=O)O)C(=O)N[C@H](C(=O)N[C@@H](Cc1cnc[nH]1)C(=O)N[C@@H](CC(N)=O)C(=O)N[C@@H](Cc1ccccc1)C(=O)O)C(C)C)C(C)C` [teriparatide, Human parathyroid hormone (PTH) 1–34], the “relative risk reduction in vertebral fractures” value in series [1] (daily teriparatide) was 65%. The “relative risk of non-vertebral fragility fracture” value in series [1] (once-weekly teriparatide injection, 95 % CI, 0.24–1.84, p = 0.43) is on record as 0.67. For the same molecule, the “relative risk reduction in vertebral fractures” value in series [1] (once-weekly teriparatide) is 80%. In series [2] (setting [7]), the “serum P1NP change after 24 weeks” value is listed as “did not increase significantly” and the “serum osteocalcin change after 24 weeks” value is reported as “increased significantly”. Besides, in series [2] (at 2 or 4 h after 56.5 μg injection, range of means over data collection weeks), the “urinary DPD maximum value, 24 h percent change from 0 h” value fell in the range of 29.5 to 31.6%. In addition, in series [2] (at 4 or 6 h after 56.5 μg injection, range of means over data collection weeks), the “urinary NTX maximum value, 24 h percent change from 0 h” value is 41.2 to 67.4%. The “urinary DPD decrease from baseline (0 h values)” value in series [2] (at 4 weeks, 56.5 μg once weekly, mean percent change) stood at 17.8%. In series [2] (setting [8]), the “serum P1NP increase from baseline (0 h values)” value is recorded as 19.9%, the “serum osteocalcin increase from baseline (0 h values)” value came out at 26.8% and the “urinary NTX decrease from baseline (0 h values)” value is recorded as 14.8%. Further, the “serum P1NP minimum value, 24 h percent change from 0 h” value in series [2] (at 6 h after 56.5 μg injection, range of means over data collection weeks) is on record as −15.1 to −22.3%. Besides, in series [3], the NTX decrease is on record as 10%, the P1NP increase is listed as 10% and the osteocalcin increase was 5%. In addition, in series [4] (0 h values at 4 and 24 weeks versus 0 weeks, 56.5 μg once weekly, paired t test), the “serum corrected Ca level during the 24 week dosage period” value was “decreased significantly”. Also, in series [4] (0 h values at 12 and 24 weeks versus 0 weeks, 56.5 μg once weekly, paired t test), the “intact PTH level during the dosage period of 24 weeks” value is reported as “decreased significantly”. Moreover, in series [4] (at 2 or 6 h after 56.5 μg injection, range of means over data collection weeks), the “serum intact PTH minimum concentration” value lay in the range of 25.6 to 28.3 pg/mL. The “bone formation marker increase” value in series [5] (after 1 month) was 105%. In series [5] (after 6 months), the “bone formation marker (serum PINP) increase” value is given as 218% and the “bone resorption marker (urinary NTX) increase” value is 58%. For the same molecule, the Hypercalcemia result in series [6] is given as “not observed”. Moreover, in series [6] (28 subjects), the “serious AEs” value is on record as “No serious AEs were observed”.
